ChEMBL document CHEMBL1121898, “Potential antiestrogens. Synthesis and evaluation of mammary tumor inhibiting activity of 1,2-dialkyl-1,2-bis(3'-hydroxyphenyl)ethanes” (1981)

Legend:
Rattus norvegicus [1] = species: Rattus norvegicus; assay: Number of DMBA-induced hormone-dependent mammary carcinoma tumors in ovariectomised rats; assay type: functional
Outline: (§1)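 DMBA-induced, hormone-dependent mammary adenocarcinoma in SD rats, with ovariectomy as the treatment. Rats bearing at least one tumor >140 mm² were placed in groups of ten. Tumors were counted at the start and as new tumors. Responses were scored as complete remission, partial remission (≥50% size reduction), no change or progression, with % change in tumor area and body weight.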

Rattus norvegicus [2] = species: Rattus norvegicus; assay: Percent change in body weight DMBA-induced hormone-dependent mammary carcinoma tumors in ovariectomised rats after 7 days; assay type: functional; outline: as §1
[3] = molecular target: T1, Estrogen receptor (Mus musculus) (UniProt O08537+P19785); assay: Antiestrogenic activity in uterotrophic test in mice at 0 ug; assay type: functional
Outline: (§2)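 Immature female NMRI mice, 20 days old (14.5 ± 1.2 g), randomly grouped 10 per group. Each received a daily sc injection for 3 days of 0.1 mL olive oil solution containing test compound, together with estrone to stimulate uterine growth. Uteri were removed 24 h after the last injection and weighed. Results are reported as % inhibition of the estrone-stimulated uterine weight gain, mean ± SD.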

Rattus norvegicus [4] = species: Rattus norvegicus; assay: Percent change in DMBA-induced hormone-dependent mammary carcinoma tumor area in ovariectomised rats after 28 days; assay type: functional; outline: as §1
Rattus norvegicus [5] = species: Rattus norvegicus; assay: Percent unchanged tumor size of DMBA-induced hormone-dependent mammary carcinoma tumors in ovarectiemised rats; assay type: functional; outline: as §1
[6] = molecular target: T1, Estrogen receptor (Mus musculus); assay: Inhibitory activity in mouse uterine weight test at 3.3 ug; assay type: functional
Outline: (§3)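 Antiuterotrophic (Dorfman) assay in immature 20-day-old female NMRI mice, groups of 10. Uterine growth was stimulated with estrone (0.1 μg) and the test compound was given alongside it, sc daily for 3 days in 0.1 mL olive oil. Uteri were taken 24 h after the last dose. Uterine weight is reported as means ± SD and inhibition as % of the estrone-stimulated response.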

[7] = molecular target: T1, Estrogen receptor (Mus musculus); assay: Estrogenic activity in uterotrophic test in mice at 100 ug; assay type: functional
Outline: (§4)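 Uterine growth stimulation in immature female NMRI mice, 20 days old (14.5 ± 1.2 g), 10 per group. Test compound in 0.1 mL olive oil was given sc daily for 3 days. Uteri were excised 24 h after the final injection and weighed. Effect is reported as mean ± SD.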

[8] = molecular target: T1, Estrogen receptor (Mus musculus); assay: Antiestrogenic activity in uterotrophic test in mice at 3.3 ug; assay type: functional; outline: as §2
Rattus norvegicus [9] = species: Rattus norvegicus; assay: Percent change in body weight DMBA-induced hormone-dependent mammary carcinoma tumors in rats at 34 mg for 7 days; assay type: functional
[10] = molecular target: T1, Estrogen receptor (Mus musculus); assay: Antiestrogenic activity in uterotrophic test in mice at 100 ug; assay type: functional; outline: as §2
Rattus norvegicus [11] = species: Rattus norvegicus; assay: Partial remission of DMBA-induced hormone-dependent mammary carcinoma tumors in rats at 8.5 mg; assay type: functional
Outline: (§5)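 DMBA-induced, hormone-dependent mammary adenocarcinoma in SD rats. Rats bearing at least one tumor >140 mm² were placed in groups of ten. Compound was given sc as a single dose (mg/kg) daily Monday–Thursday and a double dose on Friday. Tumors were counted at the start and as new tumors; responses were scored as complete remission (not palpable), partial remission (≥50% reduction), no change or progression. Tumor area and body weight were recorded as % change.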

[12] = molecular target: T1, Estrogen receptor (Mus musculus); assay: Estrogenic activity in uterotrophic test in mice at 300 ug; assay type: functional
Outline: (§6)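 Immature (20-day-old) female NMRI mice, 14.5 ± 1.2 g, randomized into groups of 10. Given the test compound sc daily for 3 days in 0.1 mL olive oil. Uteri removed 24 h after the last injection; uterine weight taken as the read-out, means ± SD. Dose in μg.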

Rattus norvegicus [13] = species: Rattus norvegicus; assay: Initial tumor number of DMBA-induced hormone-dependent mammary carcinoma in rats at 34 mg; assay type: functional; outline: as §5
[14] = molecular target: T1, Estrogen receptor (Mus musculus); assay: Antiestrogenic activity in uterotrophic test in mice at 1000 ug; assay type: functional; outline: as §2
Rattus norvegicus [15] = species: Rattus norvegicus; assay: Partial remission of DMBA-induced hormone-dependent mammary carcinoma tumors in ovariectomised rats; assay type: functional; outline: as §1
[16] = molecular target: T1, Estrogen receptor (Mus musculus); assay: Inhibitory activity in mouse uterine weight test at 100 ug; assay type: functional; outline: as §3
Rattus norvegicus [17] = species: Rattus norvegicus; assay: Complete remission of DMBA-induced hormone-dependent mammary carcinoma tumors in rats at 8.5 mg; assay type: functional
Outline: (§7)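 Female SD rats bearing DMBA-induced, hormone-dependent mammary adenocarcinoma, with at least one tumor >140 mm², were grouped in tens. Dosing was sc per kg body weight: a single dose daily Monday–Thursday and a double dose Friday. Ovariectomy served as the comparison arm. Complete remission was defined as a tumor no longer palpable. Body weight and tumor area changes were also recorded.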

Rattus norvegicus [18] = species: Rattus norvegicus; assay: Initial tumor number of DMBA-induced hormone-dependent mammary carcinoma in rats at 8.5 mg; assay type: functional; outline: as §5
Rattus norvegicus [19] = species: Rattus norvegicus; assay: Final number of DMBA-induced hormone-dependent mammary carcinoma tumors in rats at 34 mg; assay type: functional
Outline: (§8)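 Sprague-Dawley rats carrying DMBA-induced, hormone-dependent mammary adenocarcinoma, at least one tumor >140 mm², were placed in groups of ten. Compounds were given sc, with doses in mg/kg: a single daily dose Monday to Thursday and a double dose on Friday. Ovariectomy served as a comparator group. New tumors arising during the test were counted.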

Rattus norvegicus [20] = species: Rattus norvegicus; assay: Percent unchanged tumor size of DMBA-induced hormone-dependent mammary carcinoma tumors in rats at 8.5 mg; assay type: functional
Rattus norvegicus [21] = species: Rattus norvegicus; assay: Progression of DMBA-induced hormone-dependent mammary carcinoma tumors in rats at 17 mg; assay type: functional
Rattus norvegicus [22] = species: Rattus norvegicus; assay: Percent change in body weight DMBA-induced hormone-dependent mammary carcinoma tumors in rats at 8.5 mg for 7 days; assay type: functional
Rattus norvegicus [23] = species: Rattus norvegicus; assay: Final number of DMBA-induced hormone-dependent mammary carcinoma tumors in rats at 17 mg; assay type: functional; outline: as §8
Rattus norvegicus [24] = species: Rattus norvegicus; assay: Initial tumor number of DMBA-induced hormone-dependent mammary carcinoma in rats at 17 mg; assay type: functional; outline: as §5
Rattus norvegicus [25] = species: Rattus norvegicus; assay: Percent change in DMBA-induced hormone-dependent mammary carcinoma tumor area at 34 mg after 28 days; assay type: functional; outline: as §5
[26] = molecular target: T1, Estrogen receptor (Mus musculus); assay: Estrogenic activity in uterotrophic test in mice at 2700 ug; assay type: functional; outline: as §4
Rattus norvegicus [27] = species: Rattus norvegicus; assay: Partial remission of DMBA-induced hormone-dependent mammary carcinoma tumors in rats at 34 mg; assay type: functional; outline: as §5
[28] = molecular target: T1, Estrogen receptor (Mus musculus); assay: Estrogenic activity in uterotrophic test in mice at 0 ug; assay type: functional; outline: as §4
Rattus norvegicus [29] = species: Rattus norvegicus; assay: Percent change in body weight DMBA-induced hormone-dependent mammary carcinoma tumors in rats at 17 mg for 7 days; assay type: functional
Outline: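 DMBA-induced, hormone-dependent mammary adenocarcinoma in SD rats; animals carrying at least one tumor over 140 mm² put in groups of ten. Compound given sc, dose per kg body weight per day: single dose Monday to Thursday, double dose Friday. Body weight read out as % change, alongside tumor counts, remission categories and % change in tumor area.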

Rattus norvegicus [30] = species: Rattus norvegicus; assay: Percent change in DMBA-induced hormone-dependent mammary carcinoma tumor area at 17 mg after 28 days; assay type: functional; outline: as §5
[31] = system: Estrogen receptor (Bos taurus); assay: Displacement of [3H]estradiol from calf estrogen receptor
Rattus norvegicus [32] = species: Rattus norvegicus; assay: Final number of DMBA-induced hormone-dependent mammary carcinoma tumors in rats at 8.5 mg; assay type: functional; outline: as §8
Rattus norvegicus [33] = species: Rattus norvegicus; assay: Percent unchanged tumor size of DMBA-induced hormone-dependent mammary carcinoma tumors in rats at 17 mg; assay type: functional
[34] = molecular target: T1, Estrogen receptor (Mus musculus); assay: Inhibitory activity in mouse uterine weight test at 0.1 ug; assay type: functional; outline: as §3
Rattus norvegicus [35] = species: Rattus norvegicus; assay: Complete remission of DMBA-induced hormone-dependent mammary carcinoma tumors in rats at 34 mg; assay type: functional; outline: as §7
Rattus norvegicus [36] = species: Rattus norvegicus; assay: Progression of DMBA-induced hormone-dependent mammary carcinoma tumors in rats at 34 mg; assay type: functional
Rattus norvegicus [37] = species: Rattus norvegicus; assay: Partial remission of DMBA-induced hormone-dependent mammary carcinoma tumors in rats at 17 mg; assay type: functional; outline: as §5
[38] = molecular target: T1, Estrogen receptor (Mus musculus); assay: Estrogenic activity in uterotrophic test in mice at 900 ug; assay type: functional; outline: as §6
Rattus norvegicus [39] = species: Rattus norvegicus; assay: Complete remission of DMBA-induced hormone-dependent mammary carcinoma tumors in ovariectomised rats; assay type: functional; outline: as §7
Rattus norvegicus [40] = species: Rattus norvegicus; assay: Percent change in DMBA-induced hormone-dependent mammary carcinoma tumor area at 8.5 mg after 28 days; assay type: functional; outline: as §5
Rattus norvegicus [41] = species: Rattus norvegicus; assay: Progression of DMBA-induced hormone-dependent mammary carcinoma tumors in ovariectomised rats; assay type: functional; outline: as §1
[42] = molecular target: T1, Estrogen receptor (Mus musculus); assay: Estrogenic activity in uterotrophic test in mice at 30 ug; assay type: functional; outline: as §4
Rattus norvegicus [43] = species: Rattus norvegicus; assay: Percent unchanged tumor size of DMBA-induced hormone-dependent mammary carcinoma tumors in rats at 34 mg; assay type: functional
Rattus norvegicus [44] = species: Rattus norvegicus; assay: Progression of DMBA-induced hormone-dependent mammary carcinoma tumors in rats at 8.5 mg; assay type: functional
Rattus norvegicus [45] = species: Rattus norvegicus; assay: Complete remission of DMBA-induced hormone-dependent mammary carcinoma tumors in rats at 17 mg; assay type: functional; outline: as §7
[46] = molecular target: T1, Estrogen receptor (Mus musculus); assay: Inhibitory activity in mouse uterine weight test at 1000 ug; assay type: functional; outline: as §3

T1 sequence (O08537 whole entry, looked up): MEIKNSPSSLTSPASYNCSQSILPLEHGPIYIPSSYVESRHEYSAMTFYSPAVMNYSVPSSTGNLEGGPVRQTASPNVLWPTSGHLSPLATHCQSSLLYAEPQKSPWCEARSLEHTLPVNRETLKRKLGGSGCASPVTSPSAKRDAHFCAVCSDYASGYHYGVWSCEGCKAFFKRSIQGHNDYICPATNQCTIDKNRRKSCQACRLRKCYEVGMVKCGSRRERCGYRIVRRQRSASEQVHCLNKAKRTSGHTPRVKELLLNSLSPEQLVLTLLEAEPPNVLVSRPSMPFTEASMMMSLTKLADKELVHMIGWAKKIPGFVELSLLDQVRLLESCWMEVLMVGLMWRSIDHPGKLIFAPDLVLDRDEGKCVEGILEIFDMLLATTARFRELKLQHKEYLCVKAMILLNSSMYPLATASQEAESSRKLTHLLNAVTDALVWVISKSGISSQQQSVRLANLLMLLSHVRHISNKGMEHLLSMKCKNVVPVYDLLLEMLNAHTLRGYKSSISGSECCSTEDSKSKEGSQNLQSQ
T1 sequence (P19785 whole entry, looked up): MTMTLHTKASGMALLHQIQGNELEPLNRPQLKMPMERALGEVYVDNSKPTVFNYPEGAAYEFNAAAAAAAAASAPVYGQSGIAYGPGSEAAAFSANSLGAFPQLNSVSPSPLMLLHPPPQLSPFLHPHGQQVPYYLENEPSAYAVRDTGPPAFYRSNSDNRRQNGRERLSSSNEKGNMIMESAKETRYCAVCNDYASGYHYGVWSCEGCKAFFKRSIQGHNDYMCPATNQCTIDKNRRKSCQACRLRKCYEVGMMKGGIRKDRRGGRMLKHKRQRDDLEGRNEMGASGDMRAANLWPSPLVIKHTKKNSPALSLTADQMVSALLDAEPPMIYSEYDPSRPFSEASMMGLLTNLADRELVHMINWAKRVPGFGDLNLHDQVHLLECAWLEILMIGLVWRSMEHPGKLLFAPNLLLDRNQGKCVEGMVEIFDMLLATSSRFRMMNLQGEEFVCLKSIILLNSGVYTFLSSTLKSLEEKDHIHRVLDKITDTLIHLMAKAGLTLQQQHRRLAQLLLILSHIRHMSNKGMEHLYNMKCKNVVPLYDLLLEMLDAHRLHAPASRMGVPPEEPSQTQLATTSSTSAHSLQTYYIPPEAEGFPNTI

`CCCCC(c1cccc(O)c1)C(CCCC)c1cccc(O)c1` (stereo unspecified) gave a No. of tumors (Rattus norvegicus [1]) of 8, a Change (Rattus norvegicus [2]) of 3.6% and an Effect [3] of 10.5. It also gave a Change (Rattus norvegicus [4]) of -96%, a Tumors (Rattus norvegicus [5]) of 3% and an inhibition [6] of 16%. The Effect [7] was 12.6, the Effect [8] was 33.9 and the Change (Rattus norvegicus [9]) was 0.3%. It also gave an Effect [10] of 25.9, a Tumors (Rattus norvegicus [11]) of 9% and an Effect [12] of 16.5. It also gave a No. of tumors (Rattus norvegicus [13]) of 22, an Effect [14] of 38.1 and a Tumors (Rattus norvegicus [15]) of 23%. For the same molecule, the inhibition [16] was 45%, the Tumors (Rattus norvegicus [17]) was 2% and the No. of tumors (Rattus norvegicus [18]) was 21. For the same molecule, the No. of tumors (Rattus norvegicus [19]) was 30, the Tumors (Rattus norvegicus [20]) was 24% and the Tumors (Rattus norvegicus [21]) was 55%. It also gave a Change (Rattus norvegicus [22]) of 1.5%, a No. of tumors (Rattus norvegicus [23]) of 45 and a No. of tumors (Rattus norvegicus [24]) of 27. The Change (Rattus norvegicus [25]) was 260%, the Effect [26] was 35.2 and the Tumors (Rattus norvegicus [27]) was 9%. The Effect [28] was 10.5, the Change (Rattus norvegicus [29]) was 1.7% and the Change (Rattus norvegicus [30]) was 389%. The Ka [31] was 2.3e+07 M⁻¹, the No. of tumors (Rattus norvegicus [32]) was 37 and the Tumors (Rattus norvegicus [33]) was 36%. The inhibition [34] was 3%, the Tumors (Rattus norvegicus [35]) was 6% and the Tumors (Rattus norvegicus [36]) was 58%. For the same molecule, the Tumors (Rattus norvegicus [37]) was 6%, the Effect [38] was 30.8 and the Tumors (Rattus norvegicus [39]) was 74%. It also gave a Change (Rattus norvegicus [40]) of 534%, a Tumors (Rattus norvegicus [41]) of 0% and an Effect [42] of 11.2. It also gave a Tumors (Rattus norvegicus [43]) of 27%, a Tumors (Rattus norvegicus [44]) of 65% and a Tumors (Rattus norvegicus [45]) of 3%. For the same molecule, the inhibition [46] was 1%.
